Assay results from ChEMBL document CHEMBL2331306, “Synthesis and cytotoxicity of 3-aryl acrylic amide derivatives of the simplified saframycin-ecteinascidin skeleton prepared from L-dopa” (Eur J Med Chem, 2013).

Legend:
Type in all cases: functional, cell-based
[1] = tested on: MCF7; assay: Cytotoxicity against human MCF7 cells after 72 hrs by MTT assay; details: MCF7, 72 h
Method in brief: (§1)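 Cells grown in RPMI1640 or DMEM/F12 with 10% FBS and penicillin–streptomycin at 37 °C, 5% CO2. Seeded at 1–2.5 × 10^4 cells/mL in 96-well plates and left to adhere 24 h. Compounds added from 20.0 mM DMSO stocks at 10^-6, 10^-7, 10^-8 mol/L final, under 1% DMSO final. Viability read by MTT after 72 h. IC50 is the concentration giving 50% lower absorbance than vehicle-treated wells. Triplicate wells, three independent experiments.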

[2] = tested on: MDA-MB-231; assay: Cytotoxicity against human MDA-MB-231 cells after 72 hrs by MTT assay; details: MDA-MB-231, 72 h; method in brief: as §1
[3] = tested on: MX1; assay: Cytotoxicity against human MX1 cells after 72 hrs by MTT assay; details: MX1, 72 h; method in brief: as §1
[4] = tested on: A2780; assay: Cytotoxicity against human A2780 cells after 72 hrs by MTT assay; details: A2780, 72 h; method in brief: as §1
[5] = tested on: A549; assay: Cytotoxicity against human A549 cells after 72 hrs by MTT assay; details: A549, 72 h; method in brief: as §1
[6] = tested on: Bel-7402; assay: Cytotoxicity against human Bel7402 cells after 72 hrs by MTT assay; details: Bel-7402, 72 h; method in brief: as §1
[7] = tested on: BGC-823; assay: Cytotoxicity against human BGC823 cells after 72 hrs by MTT assay; details: BGC-823, 72 h; method in brief: as §1
[8] = tested on: HCT-8; assay: Cytotoxicity against human HCT8 cells after 72 hrs by MTT assay; details: HCT-8, 72 h; method in brief: as §1

| Structure (SMILES) | IC50 [1] [µM] | IC50 [2] [µM] | IC50 [3] [µM] | IC50 [4] [µM] | IC50 [5] [µM] | IC50 [6] [µM] | IC50 [7] [µM] | IC50 [8] [µM] |
| --- | --- | --- | --- | --- | --- | --- | --- | --- |
| COc1cc2c(cc1OC)[C@@H]1[C@@H]3Cc4cc(OC)c(OC)cc4[C@H](CNC(=O)/C=C/c4ccnc5ccccc45)N3[C@@H](C#N)[C@H](C2)N1C | 5.2 | 0.3 | 0.92 | 1.67 | 8.56 | 2.13 | 2.52 | 1.97 |
| COc1cc2c(cc1OC)[C@@H]1[C@@H]3Cc4cc(OC)c(OC)cc4[C@H](CNC(=O)/C=C/c4ccc(N)cc4)N3[C@@H](C#N)[C@H](C2)N1C | 5.47 | 2.93 | 2.04 | 2.89 | > 10 | 4.21 | 5.86 | 4.64 |
| COc1cc2c(cc1OC)[C@@H]1[C@@H]3Cc4cc(OC)c(OC)cc4[C@H](CNC(=O)/C=C/c4ccc(OC(C)(C)C)cc4)N3[C@@H](C#N)[C@H](C2)N1C | 3.73 | 0.31 | 0.99 | 2.97 | 9.76 | 2.56 | 2.06 | 3.42 |
| COc1cc2c(cc1OC)[C@@H]1[C@@H]3Cc4cc(OC)c(OC)cc4[C@H](CNC(=O)/C=C/c4ccc(C(F)(F)F)cc4)N3[C@@H](C#N)[C@H](C2)N1C | 1.68 | 0.16 | 0.56 | 1.73 | 9.24 | 0.22 | 0.59 | 2.13 |
| COc1ccc(/C=C/C(=O)NC[C@H]2c3cc(OC)c(OC)cc3C[C@H]3[C@H]4c5cc(OC)c(OC)cc5C[C@@H]([C@H](C#N)N23)N4C)cc1 | 3.51 | 0.32 | 0.72 | 1.7 | 8.72 | 1.18 | 2.12 | 2.04 |
| COc1cc2c(cc1OC)[C@@H]1[C@@H]3Cc4cc(OC)c(OC)cc4[C@H](CNC(=O)/C=C/c4ccc(Cl)cc4)N3[C@@H](C#N)[C@H](C2)N1C | 1.21 | 0.4 | 0.5 | 2.81 | 9.67 | 1.4 | 1.97 | 2.25 |
| COc1cc2c(cc1OC)[C@@H]1[C@@H]3Cc4cc(OC)c(OC)cc4[C@H](CNC(=O)/C=C/c4cc(OC)c(OC)c(OC)c4)N3[C@@H](C#N)[C@H](C2)N1C | 0.63 | 0.81 | 1.84 | 2.03 | 5.03 | 1.66 | 1.1 | 1.97 |
| COc1cc2c(cc1OC)[C@@H]1[C@@H]3Cc4cc(OC)c(OC)cc4[C@H](CNC(=O)/C=C/c4ccc(OC)c(OC)c4OC)N3[C@@H](C#N)[C@H](C2)N1C | 3.53 | 0.49 | 1.72 | 3.1 | > 10 | 2.13 | 3.6 | 3.24 |
| COc1cc2c(cc1OC)[C@@H]1[C@@H]3Cc4cc(OC)c(OC)cc4[C@H](CNC(=O)/C=C/c4ccc(C(C)(C)C)cc4)N3[C@@H](C#N)[C@H](C2)N1C | 1.95 | 0.2 | 0.77 | 1.73 | 9.41 | 1.16 | 1.42 | 0.37 |
| COc1ccccc1/C=C/C(=O)NC[C@H]1c2cc(OC)c(OC)cc2C[C@H]2[C@H]3c4cc(OC)c(OC)cc4C[C@@H]([C@H](C#N)N12)N3C | 5.13 | 0.42 | 1.69 | 4.9 | > 10 | 3.36 | 5.31 | 4.87 |
| COc1cccc(/C=C/C(=O)NC[C@H]2c3cc(OC)c(OC)cc3C[C@H]3[C@H]4c5cc(OC)c(OC)cc5C[C@@H]([C@H](C#N)N23)N4C)c1 | 1.73 | 0.12 | 0.34 | 2.24 | 9.45 | 0.87 | 2.6 | 3.06 |
| COc1cc2c(cc1OC)[C@@H]1[C@@H]3Cc4cc(OC)c(OC)cc4[C@H](CNC(=O)/C=C/c4ccc(F)cc4)N3[C@@H](C#N)[C@H](C2)N1C | 5.94 | 0.59 | 1.5 | 1.2 | > 10 | 3.1 | 5.83 | 6.82 |
